According to ChEMBL document CHEMBL1138748, “A prodrug approach toward the development of water soluble fluoroquinolones and structure--activity relationships of quinoline-3-carboxylic acids” (2004):
≈ marks a conversion by molar mass, not a printed value.

Legend:
Type in all cases: functional
Escherichia coli = experiment: Antibacterial activity against Escherichia coli strain 25922
How it was run: (§1)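 Broth microdilution MIC run to NCCLS standards: serial 2-fold dilutions in cation-adjusted Mueller–Hinton broth, inoculum ~5 × 10^5 CFU/mL, incubated 35 °C for 18–24 h. Trays were read by eye, and the MIC was taken as the lowest concentration giving complete growth inhibition (no visible turbidity).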

Staphylococcus aureus [1] = experiment: Antibacterial activity against Staphylococcus aureus strain St au 29213; how it was run: as §1
Staphylococcus aureus [2] = experiment: Antibacterial activity against Staphylococcus aureus strain St au 33591 MRSA; how it was run: as §1
Pseudomonas aeruginosa = experiment: Antibacterial activity against Pseudomonas aeruginosa strain 27853; how it was run: as §1
Enterococcus faecalis = experiment: Antibacterial activity against Enterococcus faecalis strain 29212; how it was run: as §1

Compound	MIC (Escherichia coli) [µg/mL]	MIC (Staphylococcus aureus [1]) [µg/mL]	MIC (Staphylococcus aureus [2]) [µg/mL]	MIC (Pseudomonas aeruginosa) [µg/mL]	MIC (Enterococcus faecalis) [µg/mL]
O=C(O)c1cn(-c2ccc(O)cc2)c2cc(N3CC4CC3CN4)c(F)cc2c1=O (stereo not given)	1.56 (≈ 3.95 µM)	0.78 (≈ 1.97 µM)	0.78 (≈ 1.97 µM)	6.25 (≈ 15.8 µM)	12.5 (≈ 31.6 µM)
N[C@@H]1CCC[C@@H]2CN(c3cc4c(cc3F)c(=O)c(C(=O)O)cn4-c3ccc(O)cc3)C[C@@H]21	3.13 (≈ 7.15 µM)	0.2 (≈ 0.457 µM)	0.2 (≈ 0.457 µM)	12.5 (≈ 28.6 µM)	1.56 (≈ 3.57 µM)
COc1c(N2CC3CC2CN3)c(F)cc2c(=O)c(C(=O)O)cn(-c3ccc(O)cc3)c12 (stereo not given)	6.25 (≈ 14.7 µM)	6.25 (≈ 14.7 µM)	3.13 (≈ 7.36 µM)	12.5 (≈ 29.4 µM)	> 50
CN1CCN(c2nc3c(cc2F)c(=O)c(C(=O)O)cn3-c2ccc(O)cc2)CC1	0.05 (≈ 0.126 µM)	0.2 (≈ 0.502 µM)	0.2 (≈ 0.502 µM)	3.13 (≈ 7.86 µM)	1.56 (≈ 3.92 µM)
COc1c(N2CCN(C)CC2)c(F)cc2c(=O)c(C(=O)O)cn(-c3ccc(O)cc3)c12	0.1 (≈ 0.234 µM)	0.4 (≈ 0.936 µM)	0.4 (≈ 0.936 µM)	3.13 (≈ 7.32 µM)	3.13 (≈ 7.32 µM)
COc1c(N2CCC(N)C2)c(F)cc2c(=O)c(C(=O)O)cn(-c3ccc(O)cc3)c12 (stereo not given)	1.56 (≈ 3.77 µM)	1.56 (≈ 3.77 µM)	1.56 (≈ 3.77 µM)	6.25 (≈ 15.1 µM)	25 (≈ 60.5 µM)
COc1c(N2CCNCC2)c(F)cc2c(=O)c(C(=O)O)cn(-c3ccc(O)cc3)c12	0.78 (≈ 1.89 µM)	0.2 (≈ 0.484 µM)	0.4 (≈ 0.968 µM)	6.25 (≈ 15.1 µM)	25 (≈ 60.5 µM)
COc1c(N2CC3CCCNC3C2)c(F)cc2c(=O)c(C(=O)O)cn(-c3ccc(O)cc3)c12 (stereo not given)	1.56 (≈ 3.44 µM)	0.78 (≈ 1.72 µM)	0.78 (≈ 1.72 µM)	6.25 (≈ 13.8 µM)	12.5 (≈ 27.6 µM)
C[C@@H]1CN(c2nc3c(cc2F)c(=O)c(C(=O)O)cn3-c2ccc(O)cc2)C[C@H](C)N1	0.4 (≈ 0.97 µM)	3.13 (≈ 7.59 µM)	6.25 (≈ 15.2 µM)	6.25 (≈ 15.2 µM)	12.5 (≈ 30.3 µM)
COc1c(N2C[C@@H]3[C@@H](N)[C@@H]3C2)c(F)cc2c(=O)c(C(=O)O)cn(-c3ccc(O)cc3)c12	0.1 (≈ 0.235 µM)	0.1 (≈ 0.235 µM)	0.1 (≈ 0.235 µM)	1.56 (≈ 3.67 µM)	1.56 (≈ 3.67 µM)
O=C(O)c1cn(-c2ccc(O)cc2)c2nc(N3CC4CC3CN4)c(F)cc2c1=O (stereo not given)	1.56 (≈ 3.94 µM)	1.56 (≈ 3.94 µM)	3.13 (≈ 7.9 µM)	3.13 (≈ 7.9 µM)	> 50
O=C(O)c1cn(-c2ccc(O)cc2)c2nc(N3CCNCC3)c(F)cc2c1=O	1.56 (≈ 4.06 µM)	1.56 (≈ 4.06 µM)	1.56 (≈ 4.06 µM)	3.13 (≈ 8.14 µM)	12.5 (≈ 32.5 µM)
COc1c(N2C[C@@H](C)[C@H](C)C2)c(F)cc2c(=O)c(C(=O)O)cn(-c3ccc(O)cc3)c12	0.78 (≈ 1.83 µM)	0.78 (≈ 1.83 µM)	0.78 (≈ 1.83 µM)	6.25 (≈ 14.7 µM)	12.5 (≈ 29.3 µM)
COc1c(N2C[C@@H](C)[C@@H](C)C2)c(F)cc2c(=O)c(C(=O)O)cn(-c3ccc(O)cc3)c12	0.78 (≈ 1.83 µM)	0.78 (≈ 1.83 µM)	0.78 (≈ 1.83 µM)	3.13 (≈ 7.34 µM)	6.25 (≈ 14.7 µM)
C[C@@H]1CN(c2cc3c(cc2F)c(=O)c(C(=O)O)cn3-c2ccc(O)cc2)C[C@H](C)N1	0.1 (≈ 0.243 µM)	0.2 (≈ 0.486 µM)	0.4 (≈ 0.972 µM)	3.13 (≈ 7.61 µM)	3.13 (≈ 7.61 µM)
COc1c(N2CC3CCCN(C)C3C2)c(F)cc2c(=O)c(C(=O)O)cn(-c3ccc(O)cc3)c12 (stereo not given)	0.4 (≈ 0.856 µM)	0.78 (≈ 1.67 µM)	1.56 (≈ 3.34 µM)	6.25 (≈ 13.4 µM)	12.5 (≈ 26.7 µM)
COc1c(N2C[C@@H](N)C3(CC3)C2)c(F)cc2c(=O)c(C(=O)O)cn(-c3ccc(O)cc3)c12	0.4 (≈ 0.91 µM)	0.78 (≈ 1.77 µM)	0.78 (≈ 1.77 µM)	3.13 (≈ 7.12 µM)	6.25 (≈ 14.2 µM)
COc1c(N2C[C@@H](C)N[C@@H](C)C2)c(F)cc2c(=O)c(C(=O)O)cn(-c3ccc(O)cc3)c12	1.56 (≈ 3.53 µM)	3.13 (≈ 7.09 µM)	6.25 (≈ 14.2 µM)	50 (≈ 113 µM)	50 (≈ 113 µM)
O=C(O)c1cn(-c2ccc(O)cc2)c2cc(N3CC4CCCNC4C3)c(F)cc2c1=O (stereo not given)	1.56 (≈ 3.68 µM)	0.4 (≈ 0.945 µM)	0.4 (≈ 0.945 µM)	6.25 (≈ 14.8 µM)	3.13 (≈ 7.39 µM)
CC1CNCCN1c1nc2c(cc1F)c(=O)c(C(=O)O)cn2-c1ccc(O)cc1 (stereo not given)	0.78 (≈ 1.96 µM)	0.78 (≈ 1.96 µM)	0.78 (≈ 1.96 µM)	6.25 (≈ 15.7 µM)	6.25 (≈ 15.7 µM)
NC1CCN(c2nc3c(cc2F)c(=O)c(C(=O)O)cn3-c2ccc(O)cc2)C1 (stereo not given)	1.56 (≈ 4.06 µM)	0.78 (≈ 2.03 µM)	0.78 (≈ 2.03 µM)	1.56 (≈ 4.06 µM)	> 50

Further lines, results first:

MIC (Escherichia coli) [µg/mL]	MIC (Staphylococcus aureus [1]) [µg/mL]	MIC (Staphylococcus aureus [2]) [µg/mL]	MIC (Pseudomonas aeruginosa) [µg/mL]	MIC (Enterococcus faecalis) [µg/mL]	Compound
0.2 (≈ 0.488 µM)	0.2 (≈ 0.488 µM)	0.1 (≈ 0.244 µM)	1.56 (≈ 3.81 µM)	0.78 (≈ 1.91 µM)	N[C@@H]1CN(c2cc3c(cc2F)c(=O)c(C(=O)O)cn3-c2ccc(O)cc2)CC12CC2
0.4 (≈ 1.04 µM)	0.4 (≈ 1.04 µM)	0.4 (≈ 1.04 µM)	1.56 (≈ 4.07 µM)	3.13 (≈ 8.16 µM)	NC1CCN(c2cc3c(cc2F)c(=O)c(C(=O)O)cn3-c2ccc(O)cc2)C1 (stereo not given)
6.25 (≈ 14.6 µM)	3.13 (≈ 7.32 µM)	3.13 (≈ 7.32 µM)	50 (≈ 117 µM)	25 (≈ 58.5 µM)	COc1c(N2CCC(CN)C2)c(F)cc2c(=O)c(C(=O)O)cn(-c3ccc(O)cc3)c12 (stereo not given)
0.2 (≈ 0.503 µM)	0.2 (≈ 0.503 µM)	0.2 (≈ 0.503 µM)	1.56 (≈ 3.93 µM)	1.56 (≈ 3.93 µM)	C[C@@H]1CN(c2cc3c(cc2F)c(=O)c(C(=O)O)cn3-c2ccc(O)cc2)C[C@H]1N
3.13 (≈ 7.88 µM)	0.78 (≈ 1.96 µM)	0.78 (≈ 1.96 µM)	50 (≈ 126 µM)	12.5 (≈ 31.5 µM)	C[C@@H]1C[C@H](N)CN1c1cc2c(cc1F)c(=O)c(C(=O)O)cn2-c1ccc(O)cc1
0.2 (≈ 0.457 µM)	0.2 (≈ 0.457 µM)	0.4 (≈ 0.914 µM)	6.25 (≈ 14.3 µM)	3.13 (≈ 7.15 µM)	CN1CCCC2CN(c3cc4c(cc3F)c(=O)c(C(=O)O)cn4-c3ccc(O)cc3)CC21 (stereo not given)
0.2 (≈ 0.503 µM)	0.2 (≈ 0.503 µM)	0.2 (≈ 0.503 µM)	1.56 (≈ 3.93 µM)	1.56 (≈ 3.93 µM)	C[C@H]1CN(c2cc3c(cc2F)c(=O)c(C(=O)O)cn3-c2ccc(O)cc2)C[C@H]1N
0.2 (≈ 0.506 µM)	0.1 (≈ 0.253 µM)	0.1 (≈ 0.253 µM)	3.13 (≈ 7.92 µM)	1.56 (≈ 3.95 µM)	N[C@@H]1[C@H]2CN(c3cc4c(cc3F)c(=O)c(C(=O)O)cn4-c3ccc(O)cc3)C[C@@H]12
1.56 (≈ 3.79 µM)	0.4 (≈ 0.972 µM)	0.78 (≈ 1.9 µM)	25 (≈ 60.8 µM)	3.13 (≈ 7.61 µM)	C[C@H](N)[C@H]1CCN(c2cc3c(cc2F)c(=O)c(C(=O)O)cn3-c2ccc(O)cc2)C1
0.78 (≈ 1.91 µM)	0.4 (≈ 0.977 µM)	0.78 (≈ 1.91 µM)	6.25 (≈ 15.3 µM)	6.25 (≈ 15.3 µM)	N[C@H]1CN(c2cc3c(cc2F)c(=O)c(C(=O)O)cn3-c2ccc(O)cc2)CC12CC2
1.56 (≈ 3.79 µM)	0.4 (≈ 0.972 µM)	0.4 (≈ 0.972 µM)	25 (≈ 60.8 µM)	6.25 (≈ 15.2 µM)	C[C@H](N)[C@@H]1CCN(c2cc3c(cc2F)c(=O)c(C(=O)O)cn3-c2ccc(O)cc2)C1
3.13 (≈ 7.61 µM)	1.56 (≈ 3.79 µM)	1.56 (≈ 3.79 µM)	50 (≈ 122 µM)	25 (≈ 60.8 µM)	C[C@@H](N)[C@H]1CCN(c2cc3c(cc2F)c(=O)c(C(=O)O)cn3-c2ccc(O)cc2)C1
1.56 (≈ 3.93 µM)	0.4 (≈ 1.01 µM)	0.78 (≈ 1.96 µM)	25 (≈ 62.9 µM)	6.25 (≈ 15.7 µM)	NCC1CCN(c2cc3c(cc2F)c(=O)c(C(=O)O)cn3-c2ccc(O)cc2)C1 (stereo not given)
